Experimental data reported in article PMC11247636 (ACS Medicinal Chemistry Letters, 2024).

Tests used:
[1] = tested on: L-cystine stone formation in Slc3a1-knockout mouse model of cystinuria; assay: In vivo efficacy in Slc3a1-knockout mouse model of cystinuria; design: species or system Slc3a1-knockout male mice; details: 150 μmol/kg by gavage daily for 8 weeks
[2] = L-cystine crystallization inhibition assay; details: from EC50 values
Method in brief: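 Supersaturated L-cystine (2.9 mM in Millipore water) was incubated with varying test compound concentrations for 72 h at room temperature, then centrifuged. L-cystine remaining in the supernatant was measured. EC50 came from dose–response curves, and relative potency was expressed as a ratio of EC50 values against reference inhibitors.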

[3] = Oral bioavailability and pharmacokinetics in Slc3a1-knockout mice; format: in vivo; details: male, mouse, plasma, 150 umol/kg
Method in brief: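 Male Slc3a1-knockout mice (4 per route) received a single oral gavage of 150 μmol/kg in normal saline (100 μL) or a tail-vein iv dose of 30 μmol/kg. About 60 μL saphenous blood was drawn pre-dose and at 5, 15, 30 min and 1, 4, 8, 24 h. Plasma was stored at −80 °C. Parent and mixed-disulfide metabolite were quantified by LC-MS/MS against synthetic metabolite standard. F was derived from oral versus iv exposure.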

- CL/F [3]: 133 mL/min/kg
- Vd/F [3]: 7 L/kg
Compound: N[C@@H](CSSC[C@H](N)C(=O)N1CCC2(CCCN2)CC1)C(=O)N1CCC2(CCCN2)CC1 [compound 3, 8-L-cystinyl bis(1,8-diazaspiro[4.5]decane)]
- Effect on growth [1]: no adverse effect on growth
- Mice with stones in treated group ([1]; water group 28 of 51): 1 out of 25
- Fold more potent than CDME in inhibiting L-cystine crystallization [2]: about 120 ×
- Fold more potent than LH708 in inhibiting L-cystine crystallization [2]: about 2 ×
- Fold more potent than CDME in inhibiting L-cystine crystallization ([2]; listed as LH1753): 120 ×
- Fold more potent than LH708 in inhibiting L-cystine crystallization ([2]; listed as LH1753): 2 ×
